Assay results taken from the RNAGym collection of RNA variant scans (doi:10.1126/science.aae0568).
This sample holds only a part of the variants without activity.

B1: tRNA (parent)
chain: GUUCCGUUGGCGUAAUGGUAACGCGUCUCCCUCCUAAGGAGAAGACUGCGGGUUCGAGUCCCGUACGGAACG

Variants of: B1
Test: yeast fitness relative to wild type (ratio to wild type); higher = fitter; tRNA-Arg(CCU), competitive growth, 37 C, YPD
How it was run: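 The tRNA-Arg(CCU) gene variants were made by chemical synthesis with a 3% per-site mutation rate at 69 sites and inserted at the native genomic locus of Saccharomyces cerevisiae. After pooling, the strains were competed in YPD at 37°C for 24 hours in six parallel replicates. Gene amplicons from the start population and each end population were read by 100-nucleotide paired-end sequencing, and Darwinian fitness relative to wild type was taken from genotype frequency changes. Genotypes needed ≥ 100 starting reads, and estimates < 0.5 were set to 0.5.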

Variant	yeast fitness
C11G C46U G51C C66G	≤ 0.5
C4U G10A A15C	0.551
C11G C46U C62U	≤ 0.5
C61G U64G	0.651
G6C G23C C24U G68A	0.689
A21G C61G	0.654
A14C U59C C62A	≤ 0.5
C30U C33G A69C	0.546
U2C U28A G56A	≤ 0.5
A37U A40U U64C G67A	≤ 0.5
G6C G18A G51C A65C	≤ 0.5
U19A C27U C66U	0.786
C4U C11A C27A C62A	≤ 0.5
G9A U13A U47A C60A	≤ 0.5
C11U A20U C24U C33G U47A C49U	0.557
U13C A20G C46U	0.66
C33G G51C	≤ 0.5
G6A U8C U19A C30A A45U G58C A69U	≤ 0.5
G10A G63A	0.698
C11U A14C G63C	≤ 0.5
C30G A70C	0.719
G44C C49U	0.783
G12U C24A G44A A65U	≤ 0.5
U3C C11U A14C A21U A36C G58C	0.562

Variant	yeast fitness
U3A C11G A14C C24G C31A	≤ 0.5
C24G C61G C62U C66U	≤ 0.5
C5A A21G A65U	0.655
C31U C66U	1.03
A15U U16A C27G C55U C62U G67C	≤ 0.5
A45C G58C A69C	0.651
A21U C24A C30A C31G A43U U54G C62G	≤ 0.5
G18C A37G G51A C61U C66A	≤ 0.5
U2C C24U G44C A69U	≤ 0.5
C4G G18C G68C	0.636
U7C U26C C31G U35C C46A C66A	≤ 0.5
C5G G10C A37U G38A	≤ 0.5
U8A G48C A70G	≤ 0.5
A15G G58C	0.949
C5A G9A U32C	0.602
G23C C49U C55G	≤ 0.5
C5A G48C C62U	0.629
C27G C29G C46A A65G C66U	≤ 0.5
A20C C22G C29A C30G	0.616
C11A U16C U32G C49G C55A C66G A70C	≤ 0.5
A21G C29U G41C A42G U53G A57C	≤ 0.5
C24G G39C A45G U54A	≤ 0.5
C34A C62G	0.675
A15C U54A C61U A70U	0.645

Variant	yeast fitness
G10C G25A U26C C46G	≤ 0.5
A37C G56A A69U	0.647
C24A C30U A36G C46A	0.579
G6A C33G C34G C61A	0.548
C5G C22G U47A A70C	≤ 0.5
G12C A40G A70G	0.567
A14U C24G A36U	≤ 0.5
U32C C34A A37U C46U	≤ 0.5
C11A A20U C33U C34U G48A C66U	0.557
C22U C27G C66U A69U	≤ 0.5
A20U C24U G48A C55U C60G	≤ 0.5
G38A U47C C66U	0.555
G25C C46A G50C	0.618
C61A A69C	0.631
C62U A65G	0.886
C24G A57G A70G	≤ 0.5
C24G U28C U32G A69G	≤ 0.5
C29U C33U C61G	≤ 0.5
C27U A36U A43G C46U	0.559
C24A A43C A65G	≤ 0.5
C5U U26C G50C G51C G56C G67A	≤ 0.5
C5A A57G C66U	≤ 0.5
U7A A21C C29U A37G A57G	≤ 0.5
C5G A15U G41A G58A	≤ 0.5

Variant	yeast fitness
G6C C29G C66U	0.565
C5G C22U A36G A65C	≤ 0.5
G17C A20U C33G	≤ 0.5
A15C A45G C55U	≤ 0.5
G58C A65G	0.933
C27U C30U C34G A37C A57G C61A	≤ 0.5
G44C C55G A69U	0.746
U16C A40C	0.923
C11U A14G A37C C49U	≤ 0.5
U8G C11A C30U A57U	0.613
C49A G68U	0.723
C4U U7A U8A	≤ 0.5
C11A U16C U32G A36G C49G C55A	0.53
U3C A21G A43U A65C G68C	≤ 0.5
C5G A37C C61U	≤ 0.5
U8A C22G U35C A70G	≤ 0.5
G12C C30G C62A	≤ 0.5
C4U U47C	1.06
C11G A20U C22G A43C	≤ 0.5
G17C C46G C55U	0.571
U19G G41U	0.691
U13C A20C G48C A57G	≤ 0.5
G23C C30U C46U	≤ 0.5
C11G A14C A37C G44C	≤ 0.5

Variant	yeast fitness
C24U G52A A57C	≤ 0.5
G9A C60U	0.742
C11U C62A	0.743
U26A G41A C66A	≤ 0.5
G25C G68A A69G	0.607
G48C C49U C62U	0.637
G12C U28G A37G G41A G48A	0.549
U2A C22U A43U	0.533
U28A U32A C55G	≤ 0.5
A15C A42G A43G	≤ 0.5
G25A C33U A45U C60G	≤ 0.5
G9A C11G A57U	≤ 0.5
G9A U28C A40C G48A	≤ 0.5
C5A A20G A65U	≤ 0.5
G10C C34A	0.504
G9A A37G A40U C49A A57U	≤ 0.5
C5U A37C U47C C61U	≤ 0.5
A15G G51A A65U	≤ 0.5
G10A A36C C66U	≤ 0.5
G10C C29U A43G U53G G63A	0.527
A15C A20C C29A A57G	0.561
C27G C30G C31U U54C	≤ 0.5
U7C A36G A45U	0.569
U32C C46G A65G	0.917

Variant	yeast fitness
A14G G18C C24G U28C C30U G48C U53A	0.665
G6A U32C C46G	0.694
C5U G10C C34A A57U G67C	≤ 0.5
C4A U35C G48C C55U G56A C62U	≤ 0.5
C5U G9A U13A A36C G50C	≤ 0.5
C5A A65C A70C	0.675
G9A G48C	0.985
A15G C24G C66G	≤ 0.5
A14U C27A	0.76
U16G C49U G52A G63A	0.632
G9C A15C A36U A43U	0.738
G6A G12C U16A A21C	≤ 0.5
A21G C30G A69C	0.544
U3C C30A G51A	0.602
C5G G12A C46U G48A G52C	≤ 0.5
C30U A42G C55U	0.545
G10A A20G U26C G39A G50A	≤ 0.5
C5U G10C A21U C22U C24U U32C C46U C61G	≤ 0.5
U8C U28A C29G A57C G67A	≤ 0.5
G17A U19A C30U A37U G67A	≤ 0.5
C33A C49U C55G	≤ 0.5
C5A C24G A65U	0.694
U16A G63C A65G	≤ 0.5
C5U C34G C55A G63C	≤ 0.5

Variant	yeast fitness
U7C G67C	0.951
U13A U53C U59A U64A A70C	≤ 0.5
C27U A70U	0.988
A43C A65C	1.03
U2C C30U C31G	0.771
C5G A14C A37G C46U G68C	≤ 0.5
A14U C29U A37U G41A	≤ 0.5
A20U G23A G56A A69C	≤ 0.5
G12C C30U A36C A40U	≤ 0.5
U3C A15U C34U A43G	0.545
U3A G39C	0.822
U3C A20U U64A	0.594
A15C U32C C62U	0.54
C5G C33A G41C A65C	≤ 0.5
U16G U47A	0.781
U7A U32C C33G	≤ 0.5
C5G U26A A40U G63C	≤ 0.5
G6C A36G	0.875
C4U C11G C34U C60A	≤ 0.5
C5A A43C A65U	≤ 0.5
C5A C22U C29U A42U	≤ 0.5
C33G C34G A43C G48C C62U	≤ 0.5
C34A G63A	0.621
